Results collected from several papers.
Lines come from different studies, so protocols differ.
SLC6A2: Sodium-dependent noradrenaline transporter (SLC6A2, Homo sapiens, UniProt P23975)
MPO: Myeloperoxidase (MPO, Homo sapiens, UniProt P05164)

The inhibition of `CSc1nc(NCCC2CC2)c2ncn([C@H]3[C@H](O)[C@H](O)[C@@H]4C[C@@H]43)c2n1` is reported as 5% (SLC6A2; ligand displacement, radioligand; 10 µM).
For `CC(=O)N[C@@H](C)c1cc(Cl)ccc1C1CCN(C(=O)[C@@H]2CN(C(C)(C)C)C[C@H]2c2ccc(F)cc2F)CC1`, the Emax was 104% (Melanocortin receptor 4 (MC4R, Homo sapiens, UniProt P32245); cAMP, agonist).
For `N#CC[C@@]12C[C@@H]1[C@@H](n1cnc3c(NCCCCCc4ccccc4)nc(I)nc31)[C@H](O)[C@@H]2O`, the inhibition was 4% (SLC6A2; ligand displacement, radioligand; 10 µM).
`C1=C/COCc2cc(ccc2OCCN2CCCC2)Nc2nccc(n2)-c2cccc(c2)COC/1` gave a remaining binding of 81% (Peripheral plasma membrane protein CASK (CASK, Homo sapiens, UniProt O14936); binding; 0.1 µM).
The Emax of `CCCCC[C@H](O)/C=C/[C@H]1C(=O)C[C@H](O)[C@@H]1C/C=C\CCCC(=O)O` is reported as 101% (Prostaglandin D2 receptor (PTGDR, Homo sapiens, UniProt Q13258); G protein activation, agonist, BRET).
For `COc1ccc(Cl)cc1-c1cc(=O)[nH]c(=S)n1CC(N)=O`, the remaining activity was 2.31% (MPO; enzyme activity, inhibitor; 10 µM).
The remaining binding of `COc1ccc2oc(-c3ccc4nc(N)oc4c3)c/c(=N\c3ccccc3NC(=O)CCN)c2c1` is reported as 94% (Fibroblast growth factor receptor 1 (FGFR1, Homo sapiens, UniProt P11362); binding; 1 µM).
The inhibition of `Cc1cc(O)c(-c2ccc([C@@H](C)CN(C)C)cc2)c2c1[nH]c(=O)c1sccc12` is reported as 13.6% (STE20/SPS1-related proline-alanine-rich protein kinase (STK39, Homo sapiens, UniProt Q9UEW8); enzyme activity, inhibitor; 0.1 µM).
The inhibition of `N#CC[C@@]12C[C@@H]1[C@@H](n1cnc3c(NCc4cccc(Cl)c4)nc(C#Cc4ccc(Cl)s4)nc31)[C@H](O)[C@@H]2O` is reported as 76% (SLC6A2; ligand displacement, radioligand; 10 µM).
With `NC/C(=C\F)COc1cccc(Cn2c(=S)[nH]c(=O)c3[nH]cnc32)c1` the inhibition was 98.5% (MPO; enzyme activity, inhibitor, fluorescence; 0.3333 µM).
With `CCCCC(=O)Nc1ccc(-c2ccc3ncn(CCC)c(=O)c3c2)cn1` the remaining binding was 100% (Tyrosine-protein kinase Fgr (FGR, Homo sapiens, UniProt P09769); binding, competition with immobilised ligand; 0.5 µM).
`CNc1nc(C#Cc2ccc(Cl)s2)nc2c1ncn2[C@H]1[C@H](O)[C@H](O)[C@]2(CC#N)C[C@H]12` gave an inhibition of 16% (SLC6A2; transporter uptake, inhibitor, radiometric; HEK293; 10 µM).
`CC(C)OCCn1c(=S)[nH]c(=O)c2[nH]ccc21` has a remaining activity of 27.6% (MPO; enzyme activity, inhibitor; 0.68 µM).
